Data from ChEMBL document CHEMBL1125249, “Structure-affinity relationships of 12-sulfonyl derivatives of 5,8,8a,9,10,11,12,12a,13,13a-decahydro-6H-isoquino[2,1-g][1 ,6] naphthyridines at alpha-adrenoceptors” (J Med Chem, 1991).

Columns and labels:
[1] = target: T1, Adrenergic receptor alpha-2 (Rattus norvegicus, UniProt P22086+P19328+P22909); assay: Binding affinity to alpha-2 adrenergic receptor determined by measurement of [3H]yohimbine displacement from rat cortical membrane
T1 sequence (P22086 whole entry): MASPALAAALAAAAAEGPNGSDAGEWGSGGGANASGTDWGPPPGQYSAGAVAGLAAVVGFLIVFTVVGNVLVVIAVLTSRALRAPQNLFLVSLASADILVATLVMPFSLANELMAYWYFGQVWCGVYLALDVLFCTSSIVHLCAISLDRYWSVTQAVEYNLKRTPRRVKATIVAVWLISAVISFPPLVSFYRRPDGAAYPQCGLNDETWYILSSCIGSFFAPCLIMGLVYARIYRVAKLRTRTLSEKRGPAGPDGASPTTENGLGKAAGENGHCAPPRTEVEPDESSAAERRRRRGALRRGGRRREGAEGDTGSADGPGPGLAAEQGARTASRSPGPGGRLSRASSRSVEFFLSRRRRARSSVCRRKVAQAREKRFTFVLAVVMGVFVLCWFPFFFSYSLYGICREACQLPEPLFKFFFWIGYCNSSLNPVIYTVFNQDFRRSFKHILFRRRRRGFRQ
T1 sequence (P19328 whole entry): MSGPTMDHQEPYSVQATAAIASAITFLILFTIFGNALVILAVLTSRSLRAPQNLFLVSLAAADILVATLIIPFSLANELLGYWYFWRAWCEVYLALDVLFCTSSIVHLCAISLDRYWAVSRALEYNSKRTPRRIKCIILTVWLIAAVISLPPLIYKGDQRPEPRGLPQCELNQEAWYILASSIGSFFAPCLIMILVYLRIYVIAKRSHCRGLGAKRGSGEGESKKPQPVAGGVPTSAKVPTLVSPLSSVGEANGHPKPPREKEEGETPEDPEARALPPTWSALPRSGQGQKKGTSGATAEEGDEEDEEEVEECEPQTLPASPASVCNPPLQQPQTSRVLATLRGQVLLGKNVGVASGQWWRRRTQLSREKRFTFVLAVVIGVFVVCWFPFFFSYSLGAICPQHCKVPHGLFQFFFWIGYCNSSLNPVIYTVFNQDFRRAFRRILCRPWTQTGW
T1 sequence (P22909 whole entry): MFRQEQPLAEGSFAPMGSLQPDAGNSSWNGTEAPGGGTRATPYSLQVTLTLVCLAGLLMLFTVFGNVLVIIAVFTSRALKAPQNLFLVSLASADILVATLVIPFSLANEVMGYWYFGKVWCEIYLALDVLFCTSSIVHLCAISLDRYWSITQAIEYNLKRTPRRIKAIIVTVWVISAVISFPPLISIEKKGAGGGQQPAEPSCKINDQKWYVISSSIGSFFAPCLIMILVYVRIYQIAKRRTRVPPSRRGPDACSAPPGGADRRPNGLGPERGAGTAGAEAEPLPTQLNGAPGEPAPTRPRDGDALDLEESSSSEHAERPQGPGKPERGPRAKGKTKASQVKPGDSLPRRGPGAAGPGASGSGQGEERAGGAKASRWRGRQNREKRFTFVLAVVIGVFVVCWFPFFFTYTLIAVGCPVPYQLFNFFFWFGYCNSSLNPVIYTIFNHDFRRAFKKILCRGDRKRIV

[2] = target: T2, Adrenergic receptor alpha-1 (Rattus norvegicus, UniProt P15823+P23944+P43140); assay: Binding affinity to alpha-1 adrenergic receptor determined by measurement of [3H]prazosin displacement from rat cortical membrane
T2 sequence (P15823 whole entry): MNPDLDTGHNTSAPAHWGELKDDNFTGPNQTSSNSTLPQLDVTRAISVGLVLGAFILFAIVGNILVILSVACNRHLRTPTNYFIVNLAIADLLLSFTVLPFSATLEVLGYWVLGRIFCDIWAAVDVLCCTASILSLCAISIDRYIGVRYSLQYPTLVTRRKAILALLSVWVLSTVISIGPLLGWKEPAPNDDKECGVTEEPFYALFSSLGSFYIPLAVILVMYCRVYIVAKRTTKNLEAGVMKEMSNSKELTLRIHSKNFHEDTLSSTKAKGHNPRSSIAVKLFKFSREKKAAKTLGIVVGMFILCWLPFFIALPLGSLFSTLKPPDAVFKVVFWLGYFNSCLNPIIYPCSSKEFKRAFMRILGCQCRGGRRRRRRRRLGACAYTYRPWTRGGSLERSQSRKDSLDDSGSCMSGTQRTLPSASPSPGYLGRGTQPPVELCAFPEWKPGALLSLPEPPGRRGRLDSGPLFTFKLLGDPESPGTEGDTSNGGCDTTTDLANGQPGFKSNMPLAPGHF
T2 sequence (P23944 whole entry): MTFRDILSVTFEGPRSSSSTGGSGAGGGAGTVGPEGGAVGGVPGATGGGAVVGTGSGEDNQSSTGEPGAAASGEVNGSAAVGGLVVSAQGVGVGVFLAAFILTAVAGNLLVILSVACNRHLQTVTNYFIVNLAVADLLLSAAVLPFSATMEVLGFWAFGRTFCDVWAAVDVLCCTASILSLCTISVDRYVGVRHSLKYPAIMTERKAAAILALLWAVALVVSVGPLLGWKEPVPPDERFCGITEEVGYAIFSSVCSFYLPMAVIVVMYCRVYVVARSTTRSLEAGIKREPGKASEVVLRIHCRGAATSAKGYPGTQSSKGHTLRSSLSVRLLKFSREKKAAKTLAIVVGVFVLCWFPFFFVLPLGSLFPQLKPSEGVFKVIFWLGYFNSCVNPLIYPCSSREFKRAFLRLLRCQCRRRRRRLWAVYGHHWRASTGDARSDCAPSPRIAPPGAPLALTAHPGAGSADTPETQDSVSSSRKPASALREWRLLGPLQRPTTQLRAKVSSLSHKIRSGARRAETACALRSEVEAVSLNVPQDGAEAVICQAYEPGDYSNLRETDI
T2 sequence (P43140 whole entry): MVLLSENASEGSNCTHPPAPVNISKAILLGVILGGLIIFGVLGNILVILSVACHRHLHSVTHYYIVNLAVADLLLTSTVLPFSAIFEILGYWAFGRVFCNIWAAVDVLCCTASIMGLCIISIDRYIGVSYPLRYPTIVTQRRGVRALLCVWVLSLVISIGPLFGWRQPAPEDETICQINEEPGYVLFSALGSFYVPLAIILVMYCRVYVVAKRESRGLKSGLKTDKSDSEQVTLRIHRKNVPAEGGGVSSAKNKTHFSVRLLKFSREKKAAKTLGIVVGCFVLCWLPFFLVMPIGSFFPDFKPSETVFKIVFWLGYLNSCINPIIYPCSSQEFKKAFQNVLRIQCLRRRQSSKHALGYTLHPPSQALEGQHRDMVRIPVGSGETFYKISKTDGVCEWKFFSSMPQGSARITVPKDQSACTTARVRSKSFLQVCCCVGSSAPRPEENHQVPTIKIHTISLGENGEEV
Method in brief: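 Male Sprague-Dawley rat (150-200 g) cerebral cortex membranes, washed in 50 mM Tris-HCl/0.5 mM EDTA pH 7.4. 250 µg membrane protein incubated with 0.5 nM [3H]prazosin for 30 min at 25 °C in a 0.5 mL volume. Nonspecific binding defined by 10 µM phentolamine. IC50 estimated graphically; Ki calculated by Cheng-Prusoff.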

Row | SMILES | Log Ki [1] | Log Ki [2]
1 | COc1ccc2c(c1)CCN1C[C@H]3CCCN(S(=O)(=O)CCl)[C@@H]3C[C@@H]21 | -8.95 | -5.13
2 | CS(=O)(=O)N1CCC[C@H]2CN3CCc4ccccc4[C@@H]3C[C@H]21 | -5.96 | -5.58
3 | CCCCS(=O)(=O)N1CCC[C@H]2CN3CCc4ccccc4[C@@H]3C[C@@H]21 | -7.42 | -5.3
4 | CS(=O)(=O)N1CC[C@@H]2CN3CCc4ccccc4[C@@H]3C[C@@H]2C1 | -7.54 | -5.8
5 | CN1C[C@H]2CCCN(S(C)(=O)=O)[C@H]2C[C@H]1c1ccc2c(c1)OCO2 | -5.38 | -4.82
6 | CS(=O)(=O)N1CCC[C@@H]2CN(CCc3ccccc3)CC[C@@H]21 | -6.12 | -5.51
7 | CN1C[C@@H]2CCCN(S(C)(=O)=O)[C@@H]2C[C@H]1c1ccc2c(c1)OCO2 | -6.13 | -5.55
8 | COc1ccc2c(c1)CCN1C[C@H]3CCCN(S(=O)(=O)N(C)C)[C@H]3C[C@@H]21 | -8.66 | -5.25
9 | CS(=O)(=O)N1CCC[C@H]2CN3CCc4ccccc4[C@@H]3C[C@@H]21 | -7.25 | -5.65
10 | COc1cccc2c1[C@@H]1C[C@H]3[C@H](CCCN3S(C)(=O)=O)CN1CC2 | -8.65 | -5.48
11 | COc1ccc2c(c1)CCN1C[C@H]3CCCN(S(=O)(=O)c4cccs4)[C@@H]3C[C@@H]21 | -8.83 | -5.01
12 | CS(=O)(=O)N1CCC[C@@H]2CN3CCc4ccc(F)cc4[C@@H]3C[C@@H]21 | -8.04 | -5.21
13 | CCCCS(=O)(=O)N1CCC[C@H]2CN3CCc4ccccc4[C@@H]3C[C@H]21 | -5.82 | -5.76
14 | COc1cc2c(cc1OC)[C@@H]1C[C@H]3[C@H](CCCN3S(=O)(=O)CC(C)C)CN1CC2 | -8.1 | -4.46
15 | CS(=O)(=O)N1CCC[C@@H]2CN3CCc4c([nH]c5ccccc45)[C@@H]3C[C@@H]21 | -7.78 | -4.8
16 | COc1ccc2c(c1)CCN1C[C@@H]3CCCN(S(C)(=O)=O)[C@H]3C[C@@H]21 | -7.84 | -5.2
17 | C=CS(=O)(=O)N1CCC[C@@H]2CN3CCc4cc(OC)ccc4[C@@H]3C[C@@H]21 | -8.82 | -5.33

Row | SMILES | Log Ki [1] | Log Ki [2]
18 | COc1ccc2c(c1Br)CCN1C[C@H]3CCCN(S(C)(=O)=O)[C@@H]3C[C@@H]21 | -8.3 | -5.35
19 | CC(C)CS(=O)(=O)N(C)[C@@H]1CCN2CCc3ccccc3[C@@H]2C1 | -8.04 | -5.7
20 | CS(=O)(=O)N1CC[C@H]2C[C@H]3c4ccccc4CCN3C[C@H]2C1 | -6.4 | -5.2
21 | COc1ccc2c(c1OC)CCN1C[C@H]3CCCN(S(C)(=O)=O)[C@H]3C[C@@H]21 | -7.94 | -4.42
22 | CS(=O)(=O)N1CCC[C@H]2[C@H]3c4cc5c(cc4CCN3CC[C@@H]21)OCO5 | -6.4 | -5.06
23 | CS(=O)(=O)N1CCC[C@@H]2CN3CCc4cc(O)ccc4[C@@H]3C[C@@H]21 | -8.2 | -5.27
24 | CS(=O)(=O)N1CCC[C@H]2CN3CCc4c([nH]c5ccccc45)[C@@H]3C[C@H]21 | -6.26 | -5.15
25 | COc1ccc2c(c1)CCN1C[C@H]3CCCN(S(N)(=O)=O)[C@H]3C[C@@H]21 | -8.43 | -4.92
26 | COc1ccc2c(c1)CCN1C[C@H]3CCCN(S(=O)(=O)NC(C)(C)C)[C@H]3C[C@@H]21 | -7.78 | -5.26
27 | COc1ccc(OC)c2c1CCN1C[C@H]3CCCN(S(C)(=O)=O)[C@H]3C[C@@H]21 | -7.37 | -5.63
28 | COc1ccc2c(c1)CCN1C[C@@H]3CCCN(S(C)(=O)=O)[C@@H]3C[C@@H]21 | -6.88 | -4.85
29 | CN(C)S(=O)(=O)N1CCC[C@@H]2CN3CCc4ccccc4[C@@H]3C[C@@H]21 | -8.74 | -6.03
30 | O=S(=O)(c1ccc(F)cc1)N1CCC[C@@H]2CN3CCc4ccccc4[C@@H]3C[C@@H]21 | -8.69 | -5.38
31 | CS(=O)(=O)N1CCC[C@H]2CN3CCc4cc5c(cc4[C@@H]3C[C@@H]21)OCO5 | -7.56 | -5.65
32 | COc1cc2c(cc1OC)[C@@H]1C[C@H]3[C@H](CCCN3S(C)(=O)=O)CN1C(C)C2 (stereo partly drawn) | -7.08 | -4.93
33 | COc1cc2c(cc1Br)[C@@H]1C[C@@H]3[C@H](CCCN3S(C)(=O)=O)CN1CC2 | -8.3 | -5.25
34 | CS(=O)(=O)N1CCC[C@H]2CN3CCc4cc5c(cc4[C@@H]3C[C@H]21)OCO5 | -7.24 | -5.95
